Hits are enriched below; roughly 4.5% of the tested compounds scored in any of these assays.
OX1R antag-1: OX1R (human) antagonism. O43613. OX1R-expressing cells, FRET antagonist read-out. inhibition, % at 6.6 µM. 330,000 tested, 1.8% active; in the data active = inhibition mostly above about 38%, no sharp cut-off; inactive = mostly below about 40%
Target sequence (O43613 whole entry, looked up): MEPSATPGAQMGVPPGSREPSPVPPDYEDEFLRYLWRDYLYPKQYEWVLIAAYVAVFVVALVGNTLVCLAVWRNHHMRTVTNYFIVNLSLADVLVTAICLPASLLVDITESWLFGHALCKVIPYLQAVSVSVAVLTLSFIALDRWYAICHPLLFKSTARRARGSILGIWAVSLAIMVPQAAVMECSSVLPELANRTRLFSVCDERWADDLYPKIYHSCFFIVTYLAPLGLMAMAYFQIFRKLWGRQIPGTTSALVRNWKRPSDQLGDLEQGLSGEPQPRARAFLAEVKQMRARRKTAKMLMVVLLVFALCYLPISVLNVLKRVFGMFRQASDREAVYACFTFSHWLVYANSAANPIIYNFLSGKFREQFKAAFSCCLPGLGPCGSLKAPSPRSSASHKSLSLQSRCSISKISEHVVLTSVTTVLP
TAAR1 antag: human TAAR1 antagonism; Q96RJ0; CHO RD-HGA16 TAAR1, Fluo-8 calcium fluorescence, antagonist; inhibition, % at 3 µM; 360,000 tested, 1.5% active;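 active = inhibition above a per-plate cutoff, the mean inhibition of test compounds on that plate plus 3 SD, cut at about 49% in these data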
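Material: CHO RD-HGA16 cells bearing hTAAR1; compound dosing: one-point dosing, 3 µM nominal final; schedule: dye loading 75 min at 37 °C, then 30 min room temperature; measured by: calcium fluorescence with Fluo-8; control set: vehicle and agonist controls; replication: n of 1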
OX1R antag-2: antagonists of human orexin 1 receptor; O43613; CHO/OX1R cells, Fluo-8 calcium fluorescence, orexin A; inhibition, % at 5 µM; 330,000 tested, 0.43% active; AID 434989;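 active = inhibition above its plate's threshold, mean inhibition of all tested compounds on the plate plus 3 SD, cut at about 37% in these data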
CHO parental Ca: counter-screen: ATP calcium response change in parental CHO cells; parental CHO-K1, ATP-induced calcium, Fluo-8 fluorescence; inhibition, % at 5.6 µM; 330,000 tested, 0.63% active;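 active = inhibition above that plate's mean sample inhibition plus 3 SD, cut at about 26% in these data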
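material = parental CHO cells | also added = ATP as calcium-mobilizing challenge | dosing = single point at 5.6 µM | detection = intracellular calcium via Fluo-8 no-wash fluorescent dye | read-out = % inhibition | benchmarks = low control ATP plus DMSO, high control DMSO only | repeats = one well per compound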
GPR7 antagonist: antagonists of human GPR7 (neuropeptides B/W receptor 1); P48145; GPR7-expressing cells, fluorescence antagonist assay; 290,000 tested, 1.1% active; inhibition, % at 4.4 µM; in the data active = inhibition above about 16%, passing the limit was not always enough;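 also: cells stimulated with the agonist NPW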
Target sequence (P48145 whole entry, looked up): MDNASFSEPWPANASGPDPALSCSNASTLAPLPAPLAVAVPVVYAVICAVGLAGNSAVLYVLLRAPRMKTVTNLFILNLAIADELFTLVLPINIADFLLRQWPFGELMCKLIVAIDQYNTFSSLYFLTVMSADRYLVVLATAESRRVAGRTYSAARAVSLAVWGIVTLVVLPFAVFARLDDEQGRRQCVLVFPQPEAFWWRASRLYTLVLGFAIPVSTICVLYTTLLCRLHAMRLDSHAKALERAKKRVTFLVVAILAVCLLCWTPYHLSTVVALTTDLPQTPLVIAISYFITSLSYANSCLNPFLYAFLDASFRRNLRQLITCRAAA
TAAR1 ag: human TAAR1 agonism; Q96RJ0; CHO RD-HGA16 TAAR1, Fluo-8 calcium fluorescence; vehicle wells 0%, saturating PEA agonist 100%; activation, % at 3 µM; 360,000 tested, 0.99% active;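 active = activation above the mean activation of all test compounds in the run plus 3 SD, cut at about 38% in these data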
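Assay system: CHO-derived RD-HGA16 cells with stable Gα16 and human TAAR1; timing: 17-24 h seeding, 75 min 37 °C dye, 30 min RT; read-out: % activation from peak over basal fluorescence ratio, DMSO-to-PEA scaled; measured by: kinetic Fluo-8 calcium fluorescence; benchmarks: low control DMSO, high control PEA (EC100); doses: 3 µM single concentration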
TAAR1 ag conf: confirmation of human TAAR1 agonists; AID 651783; CHO RD-HGA16 TAAR1, Fluo-8 calcium fluorescence; scaled: DMSO 0%, maximal phenethylamine 100%; activation, % at 3 µM; 2,400 tested, 82% active; shares compounds with TAAR1 ag;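 active = activation above a cutoff set at the run's mean compound activation plus 3 SD, cut at about 39% in these data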
Ga16 ag counter: counter-screen for TAAR1 agonists: nonselective agonists in parental cells; shares compounds with TAAR1 ag; CHO-Ga16 parental, Fluo-8 calcium fluorescence; normalized to maximal ATP response, DMSO zero; activation, % at 3 µM; 2,400 tested, 50% active; AID 651787;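 active = activation above the run cutoff, the mean activation over all tested wells plus 3 SD, cut at about 12% in these data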
TAAR1 desensitize: human TAAR1 agonist that also desensitizes the receptor. 2,400 tested, 46% active. shares compounds with TAAR1 ag. inhibition, % at 3 µM. CHO RD-HGA16 hTAAR1, Fluo-8 calcium, beta-PEA response inhibition;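 active = inhibition above the run cutoff, the mean inhibition of all test compounds plus 3 SD, cut at about 49% in these data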;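 also: beta-PEA stimulus applied at its EC80; loss of beta-PEA calcium signal after compound pretreatment read as receptor desensitization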
Ga16 antag count: nonselective Ga16 antagonist in TAAR1 agonist counter-screen; shares compounds with TAAR1 ag; CHO-Ga16 ATP-induced calcium, Fluo-8 fluorescence; inhibition, % at 3 µM; 2,400 tested, 39% active; AID 651952;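 active = inhibition above the plate's mean compound inhibition plus 3 SD, computed per plate, cut at about 22% in these data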
Large screens that a line does not name were inactive (follow-up assays come after a bar, where shown).

CCCOc1ccc(C(=O)NNC(=S)NC(=O)c2cc(-c3ccc(Cl)cc3)nc3ccccc23)cc1	TAAR1 antag 85, TAAR1 ag 62 | TAAR1 ag conf 105 | Ga16 ag counter 78 | TAAR1 desensitize 103 | Ga16 antag count 94
COc1ccc(-c2noc(CCC(=O)NCCc3ccccc3)n2)cc1	TAAR1 ag 51 | TAAR1 ag conf 62 | Ga16 ag counter inactive | TAAR1 desensitize inactive | Ga16 antag count inactive
CC(C)CC(C(=O)N1CCc2ccccc2C1)N1C(=O)c2ccccc2C1=O (stereo not drawn)	GPR7 antagonist 20, TAAR1 ag 75 | TAAR1 ag conf 77 | Ga16 ag counter inactive | TAAR1 desensitize 65 | Ga16 antag count inactive
COc1cc(CC(=O)NCCCc2ccccc2)cc(OC)c1OC	none
CC(=O)c1ccccc1NC(=O)COC(=O)/C=C/c1cccs1	none (no result: GPR7 antagonist)
O=C(Nc1cccc(F)c1)C1CCCN(S(=O)(=O)c2ccc(-n3cnnn3)cc2)C1 (stereo not drawn)	none
COc1ccc(-c2cc(C(=O)Nc3c(F)cc(F)cc3Br)no2)cc1	none
Cc1cc(C)n(CC(=O)NNC(=O)COc2ccc(Br)cc2F)n1	none (no result: GPR7 antagonist)
COc1ccc(N2C(=O)c3ccccc3NC(=O)C2C(=O)Nc2ccc3c(c2)OCCO3)cc1 (stereo not drawn)	none (no result: OX1R antag-1, OX1R antag-2, CHO parental Ca, GPR7 antagonist)
C/C(=N\NC(=O)c1nnn(-c2nonc2N)c1-c1ccccc1)c1ccco1	TAAR1 ag 106 (no result: OX1R antag-1, OX1R antag-2, CHO parental Ca) | TAAR1 ag conf 120 | Ga16 ag counter 87 | TAAR1 desensitize inactive | Ga16 antag count inactive
Cc1ccc(OCCC(=O)OC(C)C(=O)Nc2c(C)n(C)n(-c3ccccc3)c2=O)cc1 (stereo not drawn)	none (no result: GPR7 antagonist)
O=C(c1ccc(CN2CCc3ccccc3C2)cc1)N1CCc2ccccc2C1	TAAR1 ag 67.5 | TAAR1 ag conf 64.0 | Ga16 ag counter inactive | TAAR1 desensitize inactive | Ga16 antag count inactive
O=c1c2ccccc2c(C=Nc2ccc(S(=O)(=O)N3CCCCC3)cc2)c(O)n1-c1ccc(Cl)cn1	none
CC(Oc1ccc(Br)cc1)C(=O)Nc1ccc(S(=O)(=O)NC2=NCCCCC2)cc1 (stereo not drawn)	TAAR1 antag 72, TAAR1 ag 95 (no result: OX1R antag-1, OX1R antag-2, CHO parental Ca, GPR7 antagonist) | TAAR1 ag conf 119 | Ga16 ag counter 78 | TAAR1 desensitize 81 | Ga16 antag count 47
OCC1OC(n2cnc3c(NCCc4ccccc4)ncnc32)C(O)C1O (stereo not drawn)	TAAR1 ag 69.9 (no result: GPR7 antagonist) | TAAR1 ag conf 75.1 | Ga16 ag counter inactive | TAAR1 desensitize 65.1 | Ga16 antag count inactive
O=C1/C(=C/c2ccc(N3CCCC3)cc2)NC(=S)N1C1CC1	TAAR1 antag 99, OX1R antag-2 106, CHO parental Ca 58, TAAR1 ag 177 | TAAR1 ag conf 58 | Ga16 ag counter 61 | TAAR1 desensitize 71 | Ga16 antag count 71
Nc1cc(Nc2ccccc2)c2nonc2c1[N+](=O)[O-]	none
CC(C(=O)N1CCc2ccccc2C1)N1C(=O)c2ccccc2C1=O (stereo not drawn)	none
O=[N+]([O-])c1ccn(-c2nc(-c3ccccc3)cc(C(F)(F)F)n2)n1	TAAR1 ag 50 | TAAR1 ag conf inactive | Ga16 ag counter inactive | TAAR1 desensitize inactive | Ga16 antag count inactive
COc1ccc(C(=O)NC(=S)NNC(=O)c2ccccc2C)cc1	TAAR1 antag 92, TAAR1 ag 170 (no result: GPR7 antagonist) | TAAR1 ag conf 143 | Ga16 ag counter 105 | TAAR1 desensitize 98 | Ga16 antag count 75
O=C(O)C1CCCCC1C(=O)NCCc1cccc(Cl)c1 (stereo not drawn)	TAAR1 antag 68, TAAR1 ag 90 | TAAR1 ag conf 88 | Ga16 ag counter inactive | TAAR1 desensitize 70 | Ga16 antag count inactive
CCCn1c(=O)c(C(=O)NNC(=O)c2ccccc2Cl)c(O)c2ccccc21	TAAR1 antag 54.6, TAAR1 ag 112.0 | TAAR1 ag conf 71.9 | Ga16 ag counter 64.8 | TAAR1 desensitize inactive | Ga16 antag count 25.8
Cc1nn(Cc2ccc(Cl)cc2)c(C)c1NC(=O)c1cc(-c2ccco2)on1	TAAR1 antag 85, TAAR1 ag 65 | TAAR1 ag conf inactive | Ga16 ag counter 16 | TAAR1 desensitize 56 | Ga16 antag count 43
Cc1ccc(O)c(C(=O)CC(=O)c2ccc(Cl)cc2)c1	TAAR1 ag 54.5 | TAAR1 ag conf 43.2 | Ga16 ag counter 22.9 | TAAR1 desensitize 50.8 | Ga16 antag count 37.0
Cc1ccc(N=Nc2ccc(O)c3ncccc23)cc1	TAAR1 antag 81.5, CHO parental Ca 58.8, TAAR1 ag 63.3 | TAAR1 ag conf inactive | Ga16 ag counter inactive | TAAR1 desensitize inactive | Ga16 antag count 50.9
CCOc1ccc(S(=O)(=O)N(C)CC(=O)NCc2ccccn2)cc1Cl	none
COC(=O)CCCn1cc(CN2CC(N3CCCC3)CS2(=O)=O)nn1 (stereo not drawn)	none (no result: OX1R antag-1, OX1R antag-2, CHO parental Ca, GPR7 antagonist)
O=C(Nc1cccnc1)c1cccc(S(=O)(=O)N2CCc3ccccc32)c1	none
O=[N+]([O-])c1ccc(CNCc2cc(Cl)ccc2O)cc1	TAAR1 ag 51 (no result: GPR7 antagonist) | TAAR1 ag conf 60 | Ga16 ag counter 20 | TAAR1 desensitize inactive | Ga16 antag count inactive
Cc1cccc(Nc2cc(C)c3c(O)cccc3n2)c1C	TAAR1 antag 82, TAAR1 ag 94 | TAAR1 ag conf 96 | Ga16 ag counter 22 | TAAR1 desensitize 92 | Ga16 antag count inactive
COc1ccccc1NS(=O)(=O)c1cc(NC(=O)c2ccc3ccccc3n2)ccc1Cl	none
O=C(Nc1c(F)cc(F)cc1Br)c1cc(-c2ccco2)on1	TAAR1 ag 55 | TAAR1 ag conf 56 | Ga16 ag counter inactive | TAAR1 desensitize inactive | Ga16 antag count inactive
COc1ccc(Cl)cc1C(=O)NNC(=S)NC(=O)c1cc(-c2ccccc2)nc2ccccc12	TAAR1 antag 75, TAAR1 ag 104 | TAAR1 ag conf 114 | Ga16 ag counter 96 | TAAR1 desensitize 102 | Ga16 antag count 87
O=C(Cc1n[nH]c(=O)[nH]c1=O)N/N=C/c1cccc(Cl)c1	none
COc1ccc(-c2nc(C)ncc2-c2csc(C)n2)c(O)c1	none
COC(=O)[C@]12C[C@H](CC(=O)N3CCCCC3)C(=O)N(CCC3=CCCCC3)C1=C[C@H](COCc1ccccc1)O[C@@H]2C	none (no result: OX1R antag-1, OX1R antag-2, CHO parental Ca, GPR7 antagonist)
O=C(Cc1n[nH]c(=O)[nH]c1=O)N/N=C/c1ccccc1	TAAR1 ag 65.9 | TAAR1 ag conf 73.9 | Ga16 ag counter inactive | TAAR1 desensitize 55.0 | Ga16 antag count inactive

Screening results from PubChem BioAssay.
